Test system: MS2 coat protein
Assay: apparent Kd, MS2 coat protein; higher = weaker binding; RNA-MaP array; FMN 200 µM where present
Summary of the method: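 Stalled E. coli RNA polymerase transcribed the designs on Illumina sequencing-chip clusters. SNAP-549-labelled MS2 coat protein was titrated from 0.7 or 1.5 nM, doubling to 3 µM, without and then with constant ligand, in 100 mM Tris-HCl pH 7.5, 80 mM KCl, 4 mM MgCl2, BSA, DTT, yeast tRNA and Tween-20. Per-cluster binding curves were fitted to green signal normalised to red-channel RNA signal and control-cluster median Fmax. The apparent Kd is the median of the filtered fits.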

[1] = designed as: ON switch for flavin mononucleotide, no ligand
[2] = ligand present: flavin mononucleotide, designed as: ON switch for flavin mononucleotide
[3] = designed as: OFF switch for flavin mononucleotide, no ligand
[4] = ligand present: flavin mononucleotide, designed as: OFF switch for flavin mononucleotide

| Sequence | apparent Kd [1] [nM] | apparent Kd [2] [nM] | apparent Kd [3] [nM] | apparent Kd [4] [nM] |
| --- | --- | --- | --- | --- |
| ACAUGGAAUACAGGAUAUGUUAGUUUACAGUAGAUUGGUUAUUACUUAACUACAGAAGGGUAAUACAUGAGGAUCACCCAUGUA | 18.4 | 11.8 | – | – |
| GCUAGUGCUGUGAGGAUAUGUGAUCGGAAAUGAUCGUAGAAGGCACAUGAGGAUCACCCAUGUAAGGUGCUAGU | – | – | 287 | 37.6 |
| UUUAUGUGAGGAUAUCAGUAGUAAAAAAAUAAAAUUACUACUGAGAAGGCACAUGAGGAUCACCCAUGUGCUUC | – | – | 19.5 | 15.1 |
| GGAUGACAAAGUCAUCCUAAACGAACAUGAGGAUCACCCAUGUAGGAUAUGCUACUCAAAGAGUAGCAGAAGGACAUGUGCCUU | – | – | 37.3 | 260 |
| GUAGCAUACCGAGGAUAUUCAUACCCGAAAGGGACAUGAGGAUCACCCAUGUGGCGAAAGCCUUGGGAGAAGGCGGAAUGCUAC | 580 | 24.4 | – | – |
| CCGUUACAUGAGGAUCACCCAUGUGAGGAUAUCGGUGUGACUGGCAGCGUGCGGGACUCGAGAAGGCGCUUGGC | – | – | 48.5 | 48.4 |
| GCCAUCGCAUGAGGAUAUAAAAUUAUAAUUAAAUUAGAAGGCAUGUCAUAAGACAUGAGGAUCACCCAUGUAGUUAAGAUGGCA | 483 | 132 | – | – |
| UAAAACCUAGGAUAUACAUGAGGAUCACCCAUGUUCGAAGGAGCCCAAGUGACUUCUAGUAGAAGGAGGGCGAA | – | – | 18.8 | 23 |
| AAAUACCGGUGAGGAUAUUUAUAAUAGAACUUUAUGAUAUACAUGAGGAUCACCCAUGUUACUUUAAAGAAGGCAUCGGAUAAA | – | – | 18.8 | 15 |
| AUCAGCUCGUCAGGAUAUACGUCACUCCGUCAGCAGUGUGGUAAGAUCACAUGAGGAUCACCCAUGUAGAAGGGACGAGCUGAU | – | – | 29.5 | 253 |
| GUAGCUAUCGGAGGAUAUUCAUACCGGAAACGGACAUGAGGAUCACCCAUGUGGCGAAAGCAUUGGGAGAAGGCCGAUAGCUAC | 576 | 19.7 | – | – |
| GCGUAAUAGGUGUAGCUAGUCGUACAAGAAGGGUGGUGAACAUGAGGAUCACCCAUGUGGUCAAUACAGGAUAUUGUUAUACGC | 832 | 112 | – | – |
| UAUUAAAACGAGAAGGGAGUACAUGAGGAUCACCCAUGUGCCUCAUAAUACUCAGGAUAUCGUGAUUGGGUCACCAGCUGGGUG | – | – | 509 | 29.3 |
| UUGGUUAUACAAGGAUAUCAAUUAUAUACACAUCCUACAUGAGGAUCACCCAUGUUUUAUUUUUUUGAGAAGGUGUAUUGUCGG | 22.4 | 29 | – | – |
| UUCUGUGCCCAAAGUUAAAGCACAUGAGGAUCACCCAUGUGAAAGGAUAUGUGGCGUGUAACGUUAUAGAAGGUUCACAAACAA | – | – | 31.9 | 105 |
| GUGAAGUGAGGAUAUACGAGAGAGGCUGAACCUGGAGAGAAGUAGAAGGCACAUGAGGAUCACCCAUGUUAGGA | – | – | 39.6 | 30.3 |
| AAAGAAGAAAGACAGGAUAUGGAUGGGUAAACAUGAGGAUCACCCAUGUAUAAGAAAGAAAGAAACCAGAAGGGUCAAAAGAAAA | 165 | 33.6 | – | – |
| AGCUGUGGCCGAGGAUAUACAUCCUUUAUAACCGAUGAAUAUCAUCGGACAUGAGGAUCACCCAUGUAGAAGGCGGUCUCAGCA | – | – | 149 | 750 |
| ACCUAGACUAGGCCCACGGCAUCACAGGAUAUGCCGAUCACAUGAGGAUCACCCAUGUCAACUCCGCAGAAGGGUGAUAUCGUG | 179 | 14.1 | – | – |
| AUGCCUUAUGUAGGAUAUGCAUAGAGUUGCUAUGCAGAAGGACAUGAGGAUCACCCAUGUAUGUAUACCAUACAUAUCUGGCAU | – | – | 35.6 | 316 |
| UUCACCUUAUUUUACAUGAGGAUCACCCAUGUUUUUUUUACGUAGGAUAUCGAUGCUUGUUUAUUCGAGAAGGACGAUGUAAGU | 36.6 | 32.4 | – | – |
| AUAAUUUUGUAGAAGGUACGUGAUUAGUCAAAGUAAGGAUAUACUGACAUGAGGAUCACCCAUGUUUUAAUAGUUAACAGUUCU | 12.8 | 7.99 | – | – |
| CCGACCUUGGCAGGAUAUAGACUCGAAGUUGAUCCCGCCGAUGGAGACAUGAGGAUCACCCAUGUCUAGAAGGGCCAGUCGAAA | – | – | 14.3 | 46.1 |
| AGAAGGCUACAGAAGGGACACACACGGUGGGAGUCAGGAUAUGUAGAGAAAACGUUACAUGAGGAUCACCCAUGUAGACCUUCC | 73.9 | 16.8 | – | – |
| UAUAUAUAGUAAGGAUAUGUAUAUAUUUUAUUAACAGAAGGUACUGACAUGAGGAUCACCCAUGUUUUAGUGUGGGCAUGUAGA | – | – | 76.7 | 100 |
| GUAGCUAUUAAAGGAUAUUCAUACCGGAAACGGACAUGAGGAUCACCCAUGUGGCGAAAGCCUUGGGAGAAGGUUAUUAGCUAC | 378 | 15.6 | – | – |
| CUGAUGUCAGGAUAUCGGUGGCUCACUUGUGUGUGCCAGACCGAGAAGGGACAUGAGGAUCACCCAUGUUUCUA | – | – | 21.1 | 93.4 |
| GACAUGGUCCAGAAGGGCUAUUUAUUUAAGUAUUAUUUAGAACAGCAUAGCAGGAUAUGGCUAACAUGAGGAUCACCCAUGUUC | 18.8 | 11.6 | – | – |

| Sequence | apparent Kd [1] [nM] | apparent Kd [2] [nM] | apparent Kd [3] [nM] | apparent Kd [4] [nM] |
| --- | --- | --- | --- | --- |
| GCACUUACGUUAGGAUAUGGAUCGGAAAACGAUCCAGAAGGAAUAUGGGAACAUGAGGAUCACCCAUGUUCCACAGACAAGUGC | 43.3 | 25.9 | – | – |
| AUGUACCGGUGAGGAUAUUUUUAAUAGAGCUUUAUGAUAUACAUGAGGAUCACCCAUGUUACUUUAAAGAAGGCAUCGGAUUAA | – | – | 19 | 14 |
| UGUGUGUGGCAGGAUAUGCCGGUCGUUGGACGGGUAGAAGGGUCUACAUGAGGAUCACCCAUGUGGCCGGUUGG | – | – | 18.4 | 20.2 |
| AUCAGCUAGUCAGGAUAUACGUCACUGCGUCAGCAGUGUGGUAAGAUCACAUGAGGAUCACCCAUGUAGAAGGGACGAGCUGAU | – | – | 14.2 | 295 |
| GGUGCGAUGUAGAAGGCAGAUCUGAUUCAGAUCUGAGGAUAUACAUGAGGAUCACCCAUGUUAAGGCACCGCACGAGAGUGCAA | – | – | 7.4 | 13.7 |
| ACAUGAGGAUCACCCAUGUAGAAUGAAGAAGGUACGUUAUUGAUAUGCAGGAAGUGUCGGUGUUGUAAGGAUAUUCUAAUAAUU | 15.5 | 8.16 | – | – |
| GUCAAGCUAGGAUAUACAUGAGGAUCACCCAUGUUAUCCUCGUGGGCAGUUUCUUCAUGUAGAAGGAGCAAAGG | – | – | 38 | 16.6 |
| AGCAUGUGAGGAUAUGCGGACUCCGGUAAAUCUGGAAUCCAGUAGAAGGCACAUGAGGAUCACCCAUGUGAUAA | – | – | 68.2 | 55.9 |
| GUGUAGUGAGGAUAUCGUUGUUAGGAGGAGAAGGUAGGAGGCGAGAAGGCACAUGAGGAUCACCCAUGUAUGAG | – | – | 35.1 | 23.7 |
| CCGCGGCGUGCAGGAUAUGUUACGAUACCUCGGACAGAAGGGCACAUGAGGAUCACCCAUGUAAUAUAUAUGGAACAUAUAUAG | – | – | 33.8 | 53.3 |
| UUGGACGUCGUAGGAUAUGUAGGAUUUUCCUACAUGAGGAUCACCCAUGUUGACAUGGAAGAAGGACAGAAGGACGAUGUCCAU | 648 | 16.3 | – | – |
| AGCUAAAUGUCAGGAUAUGCCCGCCAGGUGGAAGCAGAAGGGACAUACCAGACAUGAGGAUCACCCAUGUAAACUGGGUAAGAA | 142 | 126 | – | – |
| GAUUCACAUGAGGAUCACCCAUGUGAGGAUAUAGUGCAGGAGGUGGAUGCCCGCCUCUCUAGAAGGCACACGGG | – | – | 21.9 | 24.5 |
| AACUCGUUAGGAUAUACCGCCAACGAUACCUCGUGAAACAUACAUGAGGAUCACCCAUGUAGAAGGAGCGAGCA | – | – | 16.9 | 23.3 |
| UAUGGUAAAGUCAGGAUAUACGUACAUCGUUCUAGGUAGAAGGGACAUGAGGAUCACCCAUGUAUGGUAGUGUU | – | – | 106 | 107 |
| CCAUCAGCGAACGUAUCGGUUGGACAUGAGGAUCACCCAUGUAGAAGGACAGGAGUAUUACGGCUGUAGGAUAUACAUUUAGUG | – | – | 21.3 | 18 |
| AAAAAGUGAGGAUAUACGAGGAGAAACAACAAACAAACAAAACAUGAGGAUCACCCAUGUAGAAGGCACAAAAA | – | – | 21.1 | 26.2 |
| AUGGUUGUCGUAGGAUAUGUAGGAUAUUCCUACAUGAGGAUCACCCAUGUUCGCAUGGAAGAAGGACGGAAGGACGAUGACCAU | 194 | 132 | – | – |
| AGUGUCAUCGAGAAGGCCUCAUGAACAUGAGGAUCACCCAUGUAAAAUGGGAGGAUAUCGAUGAUACAGCUACGUUUCGUAGCA | 74.4 | 28.5 | – | – |
| AGUAGAUCAGGAUAUACGUAAAUGGUAAUUAUGUAACUUCAACAUGAGGAUCACCCAUGUAGAAGGGAUCUACA | – | – | 14.6 | 15.1 |
| AAGGAGUGAGGAUAUACAUGAGGAUCACCCAUGUUGAUGGAAACGUCAGAGAAAGAAGGUAGAAGGCACAAGAA | – | – | 56.7 | 58.5 |
| UUUAUAUUCAGAGGAUAUUAAUGUAGUAUAACAUAAGAAGGCUGUUUGUUUUGUAAAGUAAUUCUACAUGAGGAUCACCCAUGU | 21.4 | 16.2 | – | – |
| UUAAAUCAUGUAGGAUAUGCAUGGCGAAGCUACGCAGAAGGACAUGAGGAUCACCCAUGUCUCUCCGUCUGCGUACAGACGGAG | – | – | 24.6 | 155 |
| ACGACGAAAGUCGAACGAUGAUCGAGAAGGACAUGAGGAUCACCCAUGUCUGCUGUAACAGCCAUGUAGGAUAUCGAUCAUCGA | – | – | 3.62 | 4.13 |
| GUUUACGUGGAAGGAUAUACAUUUGACAUCCUGAUGCGCGCAAUACCCACAUGAGGAUCACCCAUGUAGAAGGUCUGCGAAAGA | – | – | 14.7 | 18.4 |
| UCGACCAGCGCCAGCCGAACAUGAGGAUCACCCAUGUACUCCAGAAGGCCGCCCAAGAACGGAGUGGAGGAUAUGGAGGUUCUC | 38 | 35.5 | – | – |
| GAACUCGUGAAGGAUAUCCGUACCAAAGCGGCAGGAGAAGGUCACACAUGAGGAUCACCCAUGUGGUACCUCGU | – | – | 30 | 130 |

— the EternaBench riboswitch data
